Test results reported in ChEMBL document CHEMBL1158431, “Anti-inflammatory cembranolides from the soft coral Lobophytum durum” (2009).
The source made the active and inactive calls. The calls are words filed in the database; no cut-off is given here.

Assays:
[1] = test system: Salmonella enterica subsp. enterica; assay: Antibacterial activity against Salmonella enteritidis ATCC 13076 up to 100 ug/disk after 24 hrs by agar well diffusion method; format: functional, organism-based; conditions: Salmonella enterica subsp. enterica serovar Enteritidis, in the assay text read “paper disk diffusion method” for “agar well diffusion method”
How it was run: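 S. enteritidis ATCC13076 grown in LB broth 24 h at 37 °C. Broth culture (0.3 mL) mixed into 0.7% LB soft agar and layered over 1.5% LB hard agar. Compound applied to 8 mm paper disks at 2 μg/μL, tested up to 100 μg/disk. Ampicillin (5 μg/μL) and solvent served as controls. Plates incubated 24 h at 37 °C.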

[2] = test system: Human betaherpesvirus 5; assay: Inhibition of HCMV UL76 encoded endonuclease expressed in Escherichia coli BL21 (DE3)-RIL assessed as inhibition of supercoiled double stranded phi X 174 bacteriophage DNA cleavage after 1 hr by agarose gel electrophoresis
How it was run: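 Calmodulin-tagged HCMV UL76 endonuclease purified from E. coli BL21-codon DE3-RIL carrying pCBP-UL76. Serially diluted compound incubated with 1 µg CsCl-purified supercoiled dsDNA φX174, reaction buffer and enzyme at 37 °C for 1 h. Products resolved on 1% agarose gel. IC50 is the concentration giving 50% inhibition of substrate cleavage.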

[3] = test system: RAW264.7; assay: Antiinflammatory activity in LPS-stimulated mouse RAW264.7 cells assessed as iNOS protein expression at 10 uM after 16 hrs by immunoblot analysis relative to control; conditions: RAW264.7, 16 h
[4] = test system: RAW264.7; assay: Antiinflammatory activity in LPS-stimulated mouse RAW264.7 cells assessed as inhibition of COX2 protein expression at 10 uM after 16 hrs by immunoblot analysis relative to control; format: functional
How it was run: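 RAW 264.7 macrophages (ATCC TIB-71) stimulated with E. coli LPS (0.01 μg/mL) for 16 h with or without compound. Cells washed in ice-cold PBS, lysed, and spun at 20,000g for 30 min at 4 °C. Equal protein loaded for SDS-PAGE and transferred to PVDF. Blots probed 180 min with anti-iNOS or anti-COX-2 (1:1000) and detected by ECL. Levels expressed relative to LPS-only cells. CAPE 10 µM used as reference.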

[5] = test system: RAW264.7; assay: Antiinflammatory activity in LPS-stimulated mouse RAW264.7 cells assessed as COX2 protein expression at 10 uM after 16 hrs by immunoblot analysis relative to control; conditions: RAW264.7, 16 h

Row | SMILES | inhibition [2] | inhibition [1] | iNOS protein level (% of LPS control) at 10 µM [3] [%] | inhibition [4] | Activity [4] | COX-2 protein level (% of LPS control) at 10 µM [5] [%]
1 | C=C1C(=O)O[C@H]2C(=O)/C(C)=C/CC/C(C)=C/CC[C@@]3(CO)O[C@@H]3C[C@H]12 (relative stereo) [DURUMOLIDE K] | inactive | inactive | 5.7 |  |  | 71.6
2 | C=C1C(=O)O[C@H]2C(=O)/C(C)=C/CC/C(C)=C/CC[C@@]3(C=O)O[C@@H]3C[C@H]12 (relative stereo) [DURUMOLIDE L] | inactive | inactive | 1.2 | inactive |  | 
3 | O=C(/C=C/c1ccc(O)c(O)c1)OCCc1ccccc1 [CAFFEIC ACID PHENETHYL ESTER] |  |  | 1.5 |  |  | 70.2
4 | C=C1C(=O)O[C@H]2C/C(C)=C/CC/C(C)=C/CC[C@](O)(COC(C)=O)[C@@H](O)C[C@H]12 [DURUMOLIDE F] | inactive | inactive | 0.8 |  |  | 47.8
5 | C=C1C(=O)O[C@@H]2[C@@H]1C[C@H]1O[C@]1(C)CC/C=C(\C)CC/C=C(\C)[C@H]2O [DURUMOLIDE J] | inactive | inactive | 0.1 | inactive |  | 
6 | C=C1C(=O)O[C@H]2C/C(C)=C/CC/C(C)=C/CC[C@@]3(CO)O[C@@H]3C[C@H]12 [SINULAROLIDE D] | inactive | inactive | 2.2 | inactive |  | 

Now from value to molecule, other results behind:

Row | inhibition [2] | SMILES | inhibition [1] | iNOS protein level (% of LPS control) at 10 µM [3] [%] | inhibition [4] | Activity [4] | COX-2 protein level (% of LPS control) at 10 µM [5] [%]
7 | inactive | C=C1C(=O)O[C@@H]2[C@@H]1C[C@H](OC(C)=O)[C@@](O)(COC(C)=O)CC/C=C(\C)CC/C=C(\C)[C@H]2O (relative stereo) [DURUMOLIDE G] | inactive | 7.3 | inactive |  | 
8 | inactive | C=C1C(=O)O[C@@H]2[C@@H]1C[C@H](OC(C)=O)[C@@](O)(COC(C)=O)CC/C=C(\C)CC/C=C(\C)[C@H]2OC(C)=O (relative stereo) [DURUMOLIDE H] | inactive | 22.6 |  | inactive | 
9 | inactive | C=C1C(=O)O[C@@H]2[C@@H]1C[C@H]1O[C@]1(COC(C)=O)CC/C=C(\C)[C@@H](O)C/C=C(\C)[C@H]2OC(C)=O (relative stereo) [DURUMOLIDE I] | inactive | 6.2 | inactive |  | 
